This note sets out measurements from ChEMBL document CHEMBL3112466, “Structure-activity relationship analysis of imidazoquinolines with Toll-like receptors 7 and 8 selectivity and enhanced cytokine induction” (J Med Chem, 2014).

Structures are written as SMILES. pEC50: −log10 of the molar value. Active and inactive are the calls of the source. The rule behind the calls is not given here.

For experiment [1], the target named is T1, TLR7 and TLR8 (Mus musculus) (UniProt P58681+P58682). Briefly: Agonist activity at TLR7/TLR8 in C57BL/6 mouse BMDC assessed as induction of IL-1beta production at 30 uM after 3 days by flow cytometric analysis. It is filed as protein assay. The procedure, abridged:
(§1)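 BMDCs from femoral marrow of 6−8-week C57BL/6 mice; red cells lysed (0.83% NH₄Cl, 0.1% KHCO₃, 0.009% EDTA); 5 million cells per well cultured six days in complete RPMI with mouse GM-CSF 20 ng/mL. Stimulated with 30 μM compound for 3 days; supernatant cytokines quantified by flow cytometric bead array; measured in triplicate.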

The next experiment concerns the target T2, Toll-like receptor 8 (Homo sapiens, UniProt Q9NR97).
T2 sequence (Q9NR97 whole entry): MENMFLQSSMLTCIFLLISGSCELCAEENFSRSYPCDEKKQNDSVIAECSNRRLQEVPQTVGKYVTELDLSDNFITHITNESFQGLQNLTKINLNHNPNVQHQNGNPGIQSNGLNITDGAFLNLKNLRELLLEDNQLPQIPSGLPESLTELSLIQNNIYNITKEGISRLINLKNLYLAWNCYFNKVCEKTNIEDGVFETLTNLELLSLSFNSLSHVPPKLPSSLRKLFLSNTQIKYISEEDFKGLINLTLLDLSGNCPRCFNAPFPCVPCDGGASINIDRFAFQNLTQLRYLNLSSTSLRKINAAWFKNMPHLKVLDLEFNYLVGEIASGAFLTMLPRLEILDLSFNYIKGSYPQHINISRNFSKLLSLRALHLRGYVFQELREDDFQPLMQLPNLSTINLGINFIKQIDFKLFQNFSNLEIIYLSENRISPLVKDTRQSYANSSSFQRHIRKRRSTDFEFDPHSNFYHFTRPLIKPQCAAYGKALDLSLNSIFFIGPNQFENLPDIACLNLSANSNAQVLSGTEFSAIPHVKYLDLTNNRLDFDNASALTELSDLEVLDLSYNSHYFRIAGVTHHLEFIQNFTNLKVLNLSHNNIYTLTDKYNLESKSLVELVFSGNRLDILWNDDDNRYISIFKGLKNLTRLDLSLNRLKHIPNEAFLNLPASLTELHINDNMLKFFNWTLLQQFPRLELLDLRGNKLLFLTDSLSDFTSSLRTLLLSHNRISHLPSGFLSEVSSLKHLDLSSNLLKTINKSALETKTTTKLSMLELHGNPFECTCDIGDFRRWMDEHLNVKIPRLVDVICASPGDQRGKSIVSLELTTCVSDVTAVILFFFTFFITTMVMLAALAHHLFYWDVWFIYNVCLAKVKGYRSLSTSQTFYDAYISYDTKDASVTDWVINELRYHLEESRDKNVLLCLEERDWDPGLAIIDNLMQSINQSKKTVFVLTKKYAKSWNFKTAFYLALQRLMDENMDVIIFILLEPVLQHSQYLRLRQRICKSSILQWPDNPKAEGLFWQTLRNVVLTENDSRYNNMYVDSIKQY
Briefly: Agonist activity at human TLR-8 expressed in HEK293 cells after 24 hrs by SEAP reporter gene assay. Format: cell-based. The method, boiled down:
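HEK-293 cells transfected with human TLR-7 or TLR-8 plus NF-κB-inducible SEAP reporter; stimulated with 30 μM compound in DMEM/10% FBS for 24 h. Supernatant incubated with Quanti-blue substrate 1 h at 37 °C; SEAP read as absorbance at 650 nm.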
On the technique in general: A reporter such as luciferase makes a cellular process visible.

The target of experiment [2] is T1, TLR7 and TLR8 (Mus musculus). Nature of the experiment: Agonist activity at TLR7/TLR8 in C57BL/6 mouse BMDC assessed as induction of IL-12p40 production at 30 uM after 3 days by flow cytometric analysis. It is filed as protein assay. The procedure, abridged: as §1
In general terms: In flow cytometry, cells or beads pass a laser one at a time.

The target is the same in experiment [3]. Nature of the experiment: Agonist activity at TLR7/TLR8 in C57BL/6 mouse BMDC assessed as induction of IL-10 production at 30 uM after 3 days by flow cytometric analysis. It is filed as protein assay. The procedure, abridged:
as §1

The target is the same in experiment [4]. Nature of the experiment: Agonist activity at TLR7/TLR8 in C57BL/6 mouse BMDC assessed as induction of TNF-alpha production at 30 uM after 3 days by flow cytometric analysis. Format: protein assay. The procedure, abridged: as §1
The target in experiment [5] is T3, TLR7 and TLR8 (Homo sapiens) (UniProt Q9NYK1+Q9NR97). Briefly: Agonist activity at TLR7/TLR8 in human PBMC assessed as induction of IFN-gamma production at 22.5 uM after 24 hrs by flow cytometric analysis. Format: protein assay. The procedure, abridged:
(§2)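 PBMCs isolated by Ficoll from three independent donors, plated in triplicate at 5 × 10⁵ cells per well, exposed to 22.5 μM compound for 24 h. Medium assayed for TNF-α and IFN-γ by flow cytometric bead array, IFN-α by ELISA.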

Experiment [6] concerns the target T3, TLR7 and TLR8 (Homo sapiens). Nature of the experiment: Agonist activity at TLR7/TLR8 in human PBMC assessed as induction of IFN-alpha production at 22.5 uM after 24 hrs by ELISA. It is filed as protein assay. The method, boiled down: as §2
In general terms: In an ELISA, binding on a coated surface is turned into a signal by an enzyme label.

The target is the same in experiment [7]. Briefly: Agonist activity at TLR7/TLR8 in human PBMC assessed as induction of TNF-alpha production at 22.5 uM after 24 hrs by flow cytometric analysis. It is filed as protein assay. The method, boiled down:
as §2

For a further experiment, the target named is T4, Toll-like receptor 7 (Homo sapiens, UniProt Q9NYK1).
T4 sequence (Q9NYK1 whole entry): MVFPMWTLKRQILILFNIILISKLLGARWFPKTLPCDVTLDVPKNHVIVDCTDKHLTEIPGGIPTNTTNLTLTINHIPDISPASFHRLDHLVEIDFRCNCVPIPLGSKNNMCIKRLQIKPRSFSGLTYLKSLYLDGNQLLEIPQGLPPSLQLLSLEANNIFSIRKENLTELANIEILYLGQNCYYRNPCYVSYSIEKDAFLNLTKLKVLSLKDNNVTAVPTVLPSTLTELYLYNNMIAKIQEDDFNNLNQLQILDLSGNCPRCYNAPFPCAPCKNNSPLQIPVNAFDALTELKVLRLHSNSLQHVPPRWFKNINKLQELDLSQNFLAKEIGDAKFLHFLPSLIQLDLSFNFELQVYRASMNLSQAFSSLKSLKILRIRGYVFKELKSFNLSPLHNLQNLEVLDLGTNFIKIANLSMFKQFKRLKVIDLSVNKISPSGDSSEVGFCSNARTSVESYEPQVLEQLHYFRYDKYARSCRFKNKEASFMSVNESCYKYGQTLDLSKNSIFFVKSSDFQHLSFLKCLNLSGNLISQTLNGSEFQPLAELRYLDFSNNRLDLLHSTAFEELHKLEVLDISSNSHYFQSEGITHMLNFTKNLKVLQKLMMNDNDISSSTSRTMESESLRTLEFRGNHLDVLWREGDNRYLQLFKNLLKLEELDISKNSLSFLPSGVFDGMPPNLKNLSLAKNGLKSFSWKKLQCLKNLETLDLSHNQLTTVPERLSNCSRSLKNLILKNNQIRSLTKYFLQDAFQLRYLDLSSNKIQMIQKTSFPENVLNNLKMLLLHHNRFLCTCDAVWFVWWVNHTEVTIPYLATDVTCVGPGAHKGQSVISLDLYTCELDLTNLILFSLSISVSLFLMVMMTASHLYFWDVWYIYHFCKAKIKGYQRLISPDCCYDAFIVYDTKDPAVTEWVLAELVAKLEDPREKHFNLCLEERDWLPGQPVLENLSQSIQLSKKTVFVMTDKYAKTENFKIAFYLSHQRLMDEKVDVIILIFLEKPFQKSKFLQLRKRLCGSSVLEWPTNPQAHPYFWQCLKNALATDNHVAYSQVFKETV
Nature of the experiment: Agonist activity at human TLR-7 expressed in HEK293 cells after 24 hrs by SEAP reporter gene assay. It is filed as cell-based. As to conditions: for pEC50: read-out: EC50.

T1 sequence (P58681 whole entry, looked up): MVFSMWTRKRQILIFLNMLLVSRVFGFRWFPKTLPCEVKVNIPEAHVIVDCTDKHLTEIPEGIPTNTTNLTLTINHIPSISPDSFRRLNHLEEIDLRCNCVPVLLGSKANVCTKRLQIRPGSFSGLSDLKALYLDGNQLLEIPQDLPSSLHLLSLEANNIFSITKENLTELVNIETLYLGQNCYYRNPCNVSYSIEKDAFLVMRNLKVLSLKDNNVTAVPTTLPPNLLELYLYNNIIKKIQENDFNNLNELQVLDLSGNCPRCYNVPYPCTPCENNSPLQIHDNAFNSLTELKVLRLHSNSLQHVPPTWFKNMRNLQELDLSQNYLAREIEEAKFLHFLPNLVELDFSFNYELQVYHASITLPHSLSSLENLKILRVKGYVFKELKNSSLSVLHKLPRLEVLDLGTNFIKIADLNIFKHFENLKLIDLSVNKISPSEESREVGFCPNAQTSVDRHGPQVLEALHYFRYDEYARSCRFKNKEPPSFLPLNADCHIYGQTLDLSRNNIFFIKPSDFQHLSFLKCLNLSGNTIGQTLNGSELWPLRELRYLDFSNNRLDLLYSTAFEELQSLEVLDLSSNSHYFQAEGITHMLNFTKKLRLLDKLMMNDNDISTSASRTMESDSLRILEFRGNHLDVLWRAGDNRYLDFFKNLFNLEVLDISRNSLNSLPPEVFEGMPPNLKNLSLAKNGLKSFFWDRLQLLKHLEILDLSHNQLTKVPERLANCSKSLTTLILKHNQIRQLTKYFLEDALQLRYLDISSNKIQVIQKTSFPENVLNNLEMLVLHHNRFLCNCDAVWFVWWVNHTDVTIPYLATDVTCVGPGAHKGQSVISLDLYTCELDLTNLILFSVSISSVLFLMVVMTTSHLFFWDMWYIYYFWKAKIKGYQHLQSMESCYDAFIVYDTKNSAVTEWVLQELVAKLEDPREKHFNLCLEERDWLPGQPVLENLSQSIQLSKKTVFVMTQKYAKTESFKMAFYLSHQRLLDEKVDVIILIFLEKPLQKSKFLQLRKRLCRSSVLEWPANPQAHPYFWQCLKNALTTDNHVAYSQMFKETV
T1 sequence (P58682 whole entry, looked up): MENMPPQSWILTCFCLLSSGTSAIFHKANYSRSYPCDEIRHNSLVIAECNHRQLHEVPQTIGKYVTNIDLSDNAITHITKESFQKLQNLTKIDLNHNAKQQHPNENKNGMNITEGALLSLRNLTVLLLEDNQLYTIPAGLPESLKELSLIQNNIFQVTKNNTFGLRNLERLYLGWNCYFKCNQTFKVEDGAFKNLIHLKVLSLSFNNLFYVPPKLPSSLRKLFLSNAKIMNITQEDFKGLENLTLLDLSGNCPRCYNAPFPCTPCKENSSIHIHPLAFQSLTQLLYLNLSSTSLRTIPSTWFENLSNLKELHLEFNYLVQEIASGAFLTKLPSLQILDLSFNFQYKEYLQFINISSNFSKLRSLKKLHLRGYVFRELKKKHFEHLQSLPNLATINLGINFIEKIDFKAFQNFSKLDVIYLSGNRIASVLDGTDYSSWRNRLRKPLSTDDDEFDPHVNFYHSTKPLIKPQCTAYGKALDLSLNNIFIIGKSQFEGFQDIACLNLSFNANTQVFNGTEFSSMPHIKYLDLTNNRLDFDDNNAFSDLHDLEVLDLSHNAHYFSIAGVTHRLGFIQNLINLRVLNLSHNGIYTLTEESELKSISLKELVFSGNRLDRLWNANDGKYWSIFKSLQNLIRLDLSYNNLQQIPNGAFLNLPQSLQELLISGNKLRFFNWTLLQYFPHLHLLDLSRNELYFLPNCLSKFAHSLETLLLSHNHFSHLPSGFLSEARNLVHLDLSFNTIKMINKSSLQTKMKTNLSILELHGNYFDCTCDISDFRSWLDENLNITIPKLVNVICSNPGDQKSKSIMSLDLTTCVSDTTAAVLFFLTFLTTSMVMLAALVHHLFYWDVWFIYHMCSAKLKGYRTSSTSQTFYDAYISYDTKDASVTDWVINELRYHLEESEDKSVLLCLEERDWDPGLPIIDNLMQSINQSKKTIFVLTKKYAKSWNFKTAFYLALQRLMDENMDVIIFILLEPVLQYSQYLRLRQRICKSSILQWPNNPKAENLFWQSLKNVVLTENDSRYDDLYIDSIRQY

With `CCc1nc2c(N)nc3cc(C(=O)OC)ccc3c2n1CC(C)(C)O`, the Activity in [1] was determined as 11 pg/mL; in experiment [2], 78 pg/mL; in experiment [3], 24 pg/mL; in experiment [4], 1170 pg/mL. Moreover, the EC50 entry at Toll-like receptor 8 is “Not Active”.

Consider `CCCCc1nc2c(N)nc3cc(C(=O)OC)ccc3c2n1CC(C)O` (racemic), for which the outcome in experiment [5], in [6] and in experiment [7] was Active. Also, the Activity came to 275 pg/mL in experiment [1], 533 pg/mL in experiment [2], 22 pg/mL in experiment [3] and 1200 pg/mL in experiment [4].

`COC(=O)c1ccc2c(c1)nc(N)c1nc(C)n(CC(C)(C)O)c12`: the Activity in [1] turned out to be 13 pg/mL; in [2], 73 pg/mL; in experiment [3], 27 pg/mL; in experiment [4], 819 pg/mL. For the same compound, on Toll-like receptor 8, the EC50 result is on record as “Not Active”.

`CCCc1nc2c(N)nc3cc(C(=O)OC)ccc3c2n1CC(C)(C)O`: the Activity in experiment [1] was 33 pg/mL; in [2], 365 pg/mL; in experiment [3] it was 23 pg/mL; in experiment [4] it was 1170 pg/mL. Besides, on Toll-like receptor 8, the EC50 entry is “Not Active”.

Take `COC(=O)c1ccc2c(c1)nc(N)c1ncn(CC(C)(C)O)c12`: the Activity in experiment [1] stood at 6 pg/mL; in experiment [2] it was 8 pg/mL; in [3], 9 pg/mL; in [4], 40 pg/mL. For the same compound, the EC50 result at Toll-like receptor 8 and at Toll-like receptor 7 (hek293) was “Not Active” each time.

For `CCCCc1nc2c(N)nc3cc(C(=O)OC)ccc3c2n1CCOCc1ccccc1`, the Activity is 104 pg/mL in experiment [1], 136 pg/mL in experiment [2], 25 pg/mL in experiment [3] and 2240 pg/mL in experiment [4].

As to `COC(=O)c1ccc2c(c1)nc(N)c1nc(Cc3ccccc3)n(CC(C)(C)O)c12`, the Activity was found to be 60 pg/mL in experiment [1], 500 pg/mL in [2], 15 pg/mL in experiment [3] and 971 pg/mL in [4]. In addition, the EC50 result at Toll-like receptor 8 was “Not Active”.

On to `CCCCCc1nc2c(N)nc3cc(C(=O)OC)ccc3c2n1CC(C)(C)O`, for which the outcome in experiment [5], in [6] and in experiment [7] was Active. Besides, the Activity in experiment [1] came to 1010 pg/mL; in experiment [2], 312 pg/mL; in [3] it was 37 pg/mL; in [4], 1810 pg/mL.

As for `CCCCc1nc2c(N)nc3cc(C(=O)OC)ccc3c2n1C[C@@H](C)O`, the outcome in [5], in [6] and in experiment [7] was Active. The Activity in [1] came to 157 pg/mL; in experiment [2], 416 pg/mL; in [3], 20 pg/mL; in experiment [4], 1160 pg/mL.

In the case of `CCCCc1nc2c(N)nc3cc(C(=O)OC)ccc3c2n1CCO`, the Activity in experiment [1] stood at 109 pg/mL; in [2], 290 pg/mL; in experiment [3], 18 pg/mL; in [4], 1210 pg/mL.

`CCOCc1nc2c(N)nc3ccccc3c2n1CC(C)(C)O`: the Activity in experiment [1] is 16 pg/mL; in [2], 236 pg/mL; in experiment [3], 49 pg/mL; in [4], 1740 pg/mL. In addition, in experiment [7], the outcome was Active.

For `CCCCc1nc2c(N)nc3cc(C(=O)OC)ccc3c2n1CC(C)(C)O`, the Activity amounted to 108 pg/mL in experiment [1], 393 pg/mL in experiment [2], 24 pg/mL in experiment [3] and 1100 pg/mL in experiment [4]. Also, the pEC50 on Toll-like receptor 7 is 5.82.

For the compound `CCCCc1nc2c(N)nc3cc(C(=O)OC)ccc3c2n1CCOC`, the Activity in [1] was 484 pg/mL; in experiment [2], 267 pg/mL; in experiment [3], 22 pg/mL; in [4], 1370 pg/mL. Besides, on Toll-like receptor 8, the EC50 entry is given as “Not Active”.

Take `CCCCc1nc2c(N)nc3cc(C(=O)OC)ccc3c2n1C[C@H](C)O`: the outcome in experiment [5], in [6] and in [7] was Active. Besides, the Activity in experiment [1] was found to be 301 pg/mL; in experiment [2], 597 pg/mL; in [3] it was 25 pg/mL; in experiment [4] it was 1190 pg/mL.

For the compound `CC(C)Cn1cnc2c(N)nc3ccccc3c21` [IMIQUIMOD], the Activity in experiment [1] was 19 pg/mL; in experiment [2], 133 pg/mL; in experiment [3], 17 pg/mL; in [4] it was 308 pg/mL. In addition, at Toll-like receptor 8, the EC50 entry is recorded as “Not Active”. Further, the negative-log EC50 (pEC50) on Toll-like receptor 7 is 4.97.

One may read the pEC50 as −log10 of the EC50, conventionally taken in molar units.
